In the library only some 3.4% were active in any assay of this set; here they are far more common.
DTT redox prof: compounds producing H2O2 with reducing agent – biochemical, NIH compound library profiling, artefact control for MLSCN library redox annotation, primary screen; DTT-dependent redox cycling H2O2, phenol red/HRP absorbance; 100% = 100 µM peroxide control, 0% = buffer; AID 878, 2007; activation, % at 10 µM; hit rate 0.03% among 200,000;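 active = activation of at least 50% relative to the plate's high and low controls in the primary single-dose screen; inactive = activation below 50%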;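 note: compound incubated with DTT at 0.8 mM final as the reducing agent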
PKD1 kinase inh: inhibitors of human PKD1 kinase, biochemical, fluorescence polarization; hit rate 0.056% among 200,000; AID 797, 2007; PKD1 kinase fluorescence polarization assay; inhibition, % (concentration not given with the values); Serine/threonine-protein kinase D1 (Homo sapiens), Q15139; in the data active = inhibition above about 50%
ROMK primary: ROMK potassium channel modulators, primary screen, cell-based, thallium flux, MLSMR library; Tet-inducible ROMK, thallium flux fluorescence; actives lie on both sides; B-score at 10 µM; hit rate 2% among 130,000;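 active = signal ratio slope over the read window, or its plate-corrected B-score, at least 3 SD from the plate mean, either direction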;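 note: B-score of the F/F0 ratio slope over 7 to 12 s after thallium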
Cl transport mod: KCC2 cotransporter modulators, thallium flux, primary screen, cell-based, HEK293 KCC2, FluoZin-2 fluorescence, MLSMR; B-score of Tl+ flux slope (higher = more flux/activation; lower = inhibition) at 10 µM; hit rate 2.2% among 190,000; KCC2 cells, thallium flux FluoZin-2 fluorescence; Solute carrier family 12 member 5 (Homo sapiens), Q9H2X9;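 active = thallium flux slope and its plate-corrected score both differing from the plate sample mean at a set confidence after two filtering rounds, in either direction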;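 note: slope of fluorescence scaled to starting intensity during 10 to 20 s after thallium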
p97 ATPase inh: inhibitors of human p97 ATPase, primary screen, biochemical; recombinant p97 ATPase, Kinase-Glo ATP luminescence, 3 h; Transitional endoplasmic reticulum ATPase (Homo sapiens), P55072; AID 1481, 2009; inhibition, % at 8 µM; hit rate 0.42% among 220,000; in the data active = inhibition above about 15%
MDM2 E3 inh: MDM2-luciferase reporter signal enhancers, primary screen, MDM2 E3 ligase inhibitor project, cell-based, luminescence, 1536-well | AID 1230, 2008 | signal enhancement, % at 5 µM | cell-based MDM2 ubiquitination luciferase reporter, 2 h; 0 = plate control, 100 = twice control, blank-subtracted | E3 ubiquitin-protein ligase Mdm2 (Homo sapiens), Q00987 | hit rate 0.11% among 210,000;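 active = signal enhancement of 30% or more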;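 note: luminescence tracks abundance of the self-degrading MDM2-luciferase fusion protein; higher signal means inhibition of MDM2 E3 ligase activity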
Target sequence (Q00987 whole entry, looked up, the tested form may be a part): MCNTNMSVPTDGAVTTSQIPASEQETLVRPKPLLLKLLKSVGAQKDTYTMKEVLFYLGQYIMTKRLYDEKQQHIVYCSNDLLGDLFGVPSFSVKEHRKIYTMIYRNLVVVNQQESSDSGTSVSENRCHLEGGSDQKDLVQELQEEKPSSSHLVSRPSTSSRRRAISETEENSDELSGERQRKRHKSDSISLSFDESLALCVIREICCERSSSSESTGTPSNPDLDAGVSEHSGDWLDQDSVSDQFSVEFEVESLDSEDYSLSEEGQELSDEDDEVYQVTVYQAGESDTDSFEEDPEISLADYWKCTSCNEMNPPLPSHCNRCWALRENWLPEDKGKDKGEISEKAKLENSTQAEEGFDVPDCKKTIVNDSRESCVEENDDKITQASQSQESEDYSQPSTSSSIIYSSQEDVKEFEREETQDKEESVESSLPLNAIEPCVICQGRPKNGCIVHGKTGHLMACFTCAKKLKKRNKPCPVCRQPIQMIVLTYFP
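Assay system: stable mammalian line carrying autodegrading MDM2–luciferase fusion reporter; amount: 2000 cells seeded into each well; buffer or medium: DMEM; benchmarks: plate control and blank wells; signal: luciferase luminescence; timing: 2 h compound exposure at 37 °C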
KCC2 sec1: KCC2 modulators in sodium-free buffer, confirmation, cell-based, HEK293 KCC2, thallium flux, secondary assay; normalised thallium flux (F/F0 slope) at 10 µM; shares compounds with Cl transport mod; FluoZin2 fluorescence; hits give high values; hit rate 15% among 3,700;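 active = thallium flux slope above the same plate's solvent-only control mean plus 3 SD; inconclusive = the two replicate wells disagree; inactive = no significant difference from solvent-only control wells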
KCC2 bumet counter: thallium flux persisting under bumetanide in KCC2 cells, confirmation, counter-screen for KCC2 modulator project, cell-based, HEK293 KCC2, FluoZin2, secondary assay 3; hit rate 49% among 3,700; HEK293-KCC2 + bumetanide/ouabain; hits give high values; shares compounds with Cl transport mod; normalized thallium flux at 10 µM;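 active = thallium entry rate above the same plate's blocked-transporter control wells by more than 3 SD; inconclusive = the two repeat wells disagree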;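 note: raw slope of fluorescence over initial fluorescence between 10 and 20 s after thallium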
KCC2 secondary2: KCC2 modulators without ouabain present, confirmation, cell-based, HEK293 KCC2, thallium flux, FluoZin2, secondary assay 2; thallium flux FluoZin2 fluorescence; actives lie on both sides; F/F0 rise rate, 10–20 s post-thallium; AID 1715, 2009; shares compounds with Cl transport mod; normalized thallium flux at 10 µM; hit rate 23% among 3,700;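 active = thallium flux slope more than 3 SD above or below the plate's solvent-only control mean, mostly below; inconclusive = the two repeat wells disagreed; inactive = no significant shift from solvent-only controls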
HEK counter1: thallium flux modulation in parental HEK cells, confirmation, counter-screen for KCC2 modulator project, cell-based, counterscreen 1. hit rate 46% among 3,700. HEK293 parental cells, thallium flux FluoZin2, ouabain; baseline-ratio fluorescence slope, 10–20 s after thallium. thallium flux rate (normalised fluorescence) at 10 µM. shares compounds with Cl transport mod. AID 1716, 2009;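 active = thallium flux rate significantly above the same plate's solvent-only control wells, beyond their mean plus 3 SD; inconclusive = the two replicate wells gave conflicting results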
KCC2 retest ouab: KCC2 inhibitors and activators, ouabain retest, confirmation, HEK-KCC2 cells | shares compounds with Cl transport mod | HEK293-KCC2, thallium flux FluoZin2 fluorescence; bidirectional: low = inhibitor, high = activator | raw Tl+ flux slope (below DMSO = inhibition, above = activation) at 10 µM | hit rate 48% among 3,700;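 active = thallium flux slope beyond 3 SD from same-plate DMSO control mean in most replicates, usually higher, sometimes lower; inconclusive = repeat tests gave conflicting results; inactive = no significant difference from controls in most replicates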;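 note: slope of initial-normalized fluorescence between seconds 10 and 20 after thallium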
HEK counter2: native HEK Tl+ uptake effects, second counter-screen – HEK cells, counterscreen 2, counter-screen for KCC2 modulator project, confirmation. shares compounds with Cl transport mod. AID 1718, 2009. hit rate 33% among 3,700. thallium flux slope at 10 µM. HEK293 parental, thallium flux FluoZin-2 fluorescence slope;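 active = thallium flux slope above the same plate's solvent-control mean plus 3 SD in both duplicate wells; inconclusive = duplicate wells that disagreed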;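 note: run without ouabain in cells lacking the KCC2 cotransporter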
Numbers stand for hits; . = inactive; ? = inconclusive; / = not tested or not shown.

SMILES	DTT redox prof	PKD1 kinase inh	ROMK primary	Cl transport mod	p97 ATPase inh	MDM2 E3 inh	KCC2 sec1	KCC2 bumet counter	KCC2 secondary2	HEK counter1	KCC2 retest ouab	HEK counter2
CCOc1ccccc1NC(=O)N1CCN(S(C)(=O)=O)CC1	.	.	.	.	.	.	/	/	/	/	/	/
CCOC(=O)C1=C(CN2CCCCC2)NC(=O)NC1c1cc(C)ccc1C (centres undefined)	.	.	/	/	.	.	.	.	.	.	.	.
O=C(NN1C(=O)C2C(C1=O)C1C=CC2C12CC2)c1cccnc1 (centres undefined)	.	.	.	.	.	.	/	/	/	/	/	/
COc1ccc(Br)cc1/C=C/C(=O)c1ccc(NC(C)=O)cc1	.	.	/	.	.	.	/	/	/	/	/	/
CC(=O)Nc1ccc(S(=O)(=O)Nc2cccc(-c3nc4ccccc4o3)c2)cc1	.	.	.	/	.	.	.	?	.	.	.	.
COc1ccc(NC(=O)c2cccnc2N2CCCC2)cc1	.	.	.	/	.	.	?	.	.	.	.	.
CCOC(=O)SC1=N/C(=C\c2ccc(N(C)C)cc2)C(=O)S1	.	.	/	19	.	.	0.017	0.021	.	0.013	0.028	0.011
CN1CCN(S(=O)(=O)c2cccc(C(=O)Nc3nc(-c4ccccc4)cs3)c2)CC1	.	.	.	-3	.	.	.	.	.	?	.	.
O=C1NC(=O)/C(=C\c2ccc(Oc3cnccn3)cc2)S1	.	.	.	.	.	.	/	/	/	/	/	/
NS(=O)(=O)c1ccc(CCNC(=O)C2CCC(Cn3c(=S)[nH]c4ccccc4c3=O)CC2)cc1 (centres undefined)	.	.	.	.	.	.	/	/	/	/	/	/
CCCC(=O)n1nc(-c2ccc(C)cc2)nc1NCc1ccco1	.	.	.	.	.	.	/	/	/	/	/	/
O=C(NCCC1=CCCCC1)c1ccc(Cl)c(S(=O)(=O)N2CCOCC2)c1	.	.	/	.	.	.	/	/	/	/	/	/
CC(C)NC(=O)C1CCCN(c2nnc(-n3cccc3)s2)C1 (centres undefined)	.	.	/	.	.	.	/	/	/	/	/	/
Cn1c(=O)c([N+](=O)[O-])c(NCc2ccccc2Cl)c2ccccc21	/	/	/	-4.5	.	.	.	.	?	0.0063	?	?
COc1ccc(/C=C/C(=O)NC(=S)NNC(=O)c2cc(OC)c(OC)c(OC)c2)cc1	/	/	.	4.5	.	.	.	?	.	.	.	.
Cc1oc2cc(OC(C)C(=O)O)ccc2c(=O)c1Oc1ccccc1 (centres undefined)	.	.	/	.	.	.	/	/	/	/	/	/
Cc1ccc(OCC(=O)NCc2ccccn2)cc1	.	.	/	.	.	.	/	/	/	/	/	/
COc1ccc(OCCCc2c(C)n[nH]c2C)cc1	.	.	.	4.8	.	.	.	.	.	.	.	?
CCCOc1ccc(C2C(=O)N(C3CCCCC3)CC(=O)N2CCCOCC)cc1OC (centres undefined)	.	.	/	/	.	.	.	.	.	.	.	.
COc1ccc(CC2(CO)CCN(Cc3cnn(C)c3C)CC2)cc1	.	.	.	.	.	.	/	/	/	/	/	/
CCn1cc(S(=O)(=O)CC(=O)NC2CCCCC2)c2ccccc21	.	.	/	.	.	.	/	/	/	/	/	/
CC(C)n1c(NCCO)nc2ccccc21	.	.	.	.	.	.	/	/	/	/	/	/
CC(C(=O)N1CCc2ccccc2C1)N1C(=O)c2ccccc2C1=O (centres undefined)	/	/	/	.	.	.	/	/	/	/	/	/
CCOc1ccc2c(c1)C(N(CCN1CCOCC1)C(=O)Nc1ccc(OC)cc1OC)CC(C)(C)O2 (centres undefined)	.	.	.	.	.	.	/	/	/	/	/	/
O=C(NC(=S)NCC1CCCO1)c1ccc(Cl)cc1Cl (centres undefined)	.	.	.	9	.	/	.	0.029	.	0.011	?	.
SMILES	DTT redox prof	PKD1 kinase inh	ROMK primary	Cl transport mod	p97 ATPase inh	MDM2 E3 inh	KCC2 sec1	KCC2 bumet counter	KCC2 secondary2	HEK counter1	KCC2 retest ouab	HEK counter2
CC(C)C1CC(CCN)(c2ccccc2)CCO1 (centres undefined)	/	/	/	.	.	.	/	/	/	/	/	/
CN=c1scc(-c2ccc(F)cc2)n1/N=C/c1ccc(O)c(O)c1	.	.	.	-4.19	.	.	.	.	0.0231	.	0.0147	?
COc1ccccc1N1CCN(C(=O)c2cc3n(n2)C(C(F)(F)F)CC(c2ccco2)N3)CC1 (centres undefined)	.	.	.	.	.	.	/	/	/	/	/	/
CC(C)CNC(=O)c1ccccc1NC(=O)c1ccccc1N(C)S(C)(=O)=O	.	.	.	-3.84	.	.	.	.	?	?	.	.
O=C(NCc1ccc(F)cc1)C(=O)NCC1OCCN1C(=O)c1cccs1 (centres undefined)	.	.	/	.	.	.	/	/	/	/	/	/
COCCNC(=O)COc1ccc(C)cc1C	.	.	.	-4.42	.	.	.	.	.	.	.	?
Cc1ccc(NC2=C/C(=N/S(=O)(=O)c3cccs3)c3ccccc3C2=O)cc1C	.	.	.	.	.	.	/	/	/	/	/	/
CCN(CC)CCN1C(=O)C(=O)/C(=C(/O)c2ccc(OC)cc2)C1c1ccco1 (centres undefined)	.	.	.	8.7	.	.	.	0.0057	.	?	.	?
